Measurements from ChEMBL document CHEMBL4043131, “New prodrugs of two pyrimidine acyclic nucleoside phosphonates: Synthesis and antiviral activity” (Bioorg Med Chem, 2017).
Activity calls are given as the source filed them. The rule behind the calls is not given here.

What was measured:
[1] = system: Human alphaherpesvirus 1; test: Antiviral activity against wild type Herpes simplex virus 1 KOS infected in HEL cells assessed as inhibition of virus-induced cytopathic effect; format: functional, cell-based; settings: Human alphaherpesvirus 1, KOS
[2] = system: Human alphaherpesvirus 2; test: Antiviral activity against Herpes simplex virus 2 G infected in HEL cells assessed as inhibition of virus-induced cytopathic effect; format: functional, cell-based; settings: Human alphaherpesvirus 2, strain G
How it was run: (§1)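 Confluent cell monolayers were infected with 100 CCID50 of virus (1 CCID50 = dose infecting 50% of cultures) and incubated with varying compound concentrations. Cytopathicity was scored once complete in untreated infected controls.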

[3] = system: Human alphaherpesvirus 1; test: Antiviral activity against thymidine kinase-deficient ACV-resistant Herpes simplex virus 1 KOS infected in HEL cells assessed as inhibition of virus-induced cytopathic effect; format: functional, cell-based; settings: Human alphaherpesvirus 1, KOS
[4] = system: Human alphaherpesvirus 3; test: Antiviral activity against wild type thymidine kinase expressing Varicella-Zoster virus Oka infected in HEL cells assessed as inhibition of virus-induced plaque formation; format: functional, cell-based; settings: Human alphaherpesvirus 3, Oka
How it was run: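 Confluent HEL cultures were inoculated with 20 PFU of VZV and incubated with varying compound concentrations. Plaques were counted once formation was complete in untreated infected controls.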

[5] = system: Human alphaherpesvirus 3; test: Antiviral activity against wild type thymidine kinase-deficient Varicella-Zoster virus 07-1 infected in HEL cells assessed as inhibition of virus-induced plaque formation; format: functional, cell-based; settings: Human alphaherpesvirus 3, 07-1, HEL
How it was run: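 HEL fibroblast monolayers were infected with 20 PFU of VZV and kept with varying compound concentrations. Plaques were counted once formation was complete in untreated infected controls.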

[6] = system: Human betaherpesvirus 5; test: Antiviral activity against Human cytomegalovirus AD169 infected in HEL cells assessed as inhibition of virus-induced cytopathic effect; format: functional, cell-based; settings: Human betaherpesvirus 5, AD169, HEL; how it was run: as §1
[7] = system: Human betaherpesvirus 5; test: Antiviral activity against Human cytomegalovirus Davis infected in HEL cells assessed as inhibition of virus-induced cytopathic effect; format: functional, cell-based; settings: Human betaherpesvirus 5, Davis; how it was run: as §1
[8] = system: Vaccinia virus; test: Antiviral activity against Vaccinia virus Lederle infected in HEL cells assessed as inhibition of virus-induced cytopathic effect; format: functional, cell-based; settings: Orthopoxvirus vaccinia
[9] = system: Vesicular stomatitis virus; test: Antiviral activity against Vesicular stomatitis virus infected in HEL cells assessed as inhibition of virus-induced cytopathic effect; format: functional, cell-based
[10] = system: Coxsackievirus B4; test: Antiviral activity against Coxsackie virus B4 infected in human HeLA cells assessed as inhibition of virus-induced cytopathic effect; format: functional, cell-based; how it was run: as §1
[11] = Antiviral activity against Respiratory syncytial virus A strain long infected in human HeLA cells assessed as inhibition of virus-induced cytopathic effect; format: functional, cell-based; how it was run: as §1
[12] = system: Human respirovirus 3; test: Antiviral activity against Parainfluenza virus 3 infected in African green monkey Vero cells assessed as inhibition of virus-induced cytopathic effect; format: functional; how it was run: as §1
[13] = system: Mammalian orthoreovirus 1; test: Antiviral activity against Reovirus-1 infected in African green monkey Vero cells assessed as inhibition of virus-induced cytopathic effect; format: functional; how it was run: as §1
[14] = system: Sindbis virus; test: Antiviral activity against Sindbis virus infected in African green monkey Vero cells assessed as inhibition of virus-induced cytopathic effect; format: functional; how it was run: as §1
[15] = system: Punta Toro virus; test: Antiviral activity against Punta Toro virus infected in African green monkey Vero cells assessed as inhibition of virus-induced cytopathic effect; format: functional; how it was run: as §1
[16] = system: Feline coronavirus; test: Antiviral activity against Feline coronavirus infected in CRFK cells assessed as inhibition of virus-induced cytopathic effect; format: functional, cell-based
[17] = Selectivity index, ratio of CC50 for HEL cells to EC50 for Human cytomegalovirus AD169 infected in HEL cells; format: toxicity, cell-based; settings: read-out: Ratio CC50/EC50
[18] = Selectivity index, ratio of CC50 for HEL cells to EC50 for wild type Herpes simplex virus 1 KOS infected in HEL cells; format: toxicity, cell-based; settings: human, read-out: Ratio CC50/EC50
How it was run: (§2)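 EC50 is the concentration halving cytopathicity in HEL cells infected with 100 CCID50 HSV. […] Cells were counted by Coulter counter, and CC50 was read from plots of cell number (% of untreated) versus concentration. SI = CC50/EC50.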

[19] = Selectivity index, ratio of CC50 for HEL cells to EC50 for Herpes simplex virus 2 G infected in HEL cells; format: toxicity, cell-based; settings: human, read-out: Ratio CC50/EC50; how it was run: as §2
[20] = Selectivity index, ratio of CC50 for HEL cells to EC50 for thymidine kinase-deficient ACV-resistant Herpes simplex virus 1 KOS infected in HEL cells; format: toxicity, cell-based; settings: human, read-out: Ratio CC50/EC50; how it was run: as §2
[21] = Selectivity index, ratio of CC50 for HEL cells to EC50 for wild type thymidine kinase expressing Varicella-Zoster virus Oka infected in HEL cells; format: toxicity, cell-based; settings: human, read-out: Ratio CC50/EC50
[22] = Selectivity index, ratio of CC50 for HEL cells to EC50 for wild type thymidine kinase-deficient Varicella-Zoster virus 07-1 infected in HEL cells; format: toxicity, cell-based; settings: human, read-out: Ratio CC50/EC50
[23] = Selectivity index, ratio of CC50 for HEL cells to EC50 for Human cytomegalovirus Davis infected in HEL cells; format: toxicity, cell-based; settings: read-out: Ratio CC50/EC50
[24] = system: Influenza A virus; test: Antiviral activity against Influenza A virus (H1N1) infected in HEL cells assessed as inhibition of virus-induced cytopathic effect; format: functional, cell-based
[25] = system: Influenza A virus H3N2; test: Antiviral activity against Influenza A virus H3N2 infected in HEL cells assessed as inhibition of virus-induced cytopathic effect; format: functional, cell-based
[26] = system: Influenza B virus; test: Antiviral activity against influenza B virus infected in HEL cells assessed as inhibition of virus-induced cytopathic effect; format: functional, cell-based
[27] = system: HEL; test: Cytotoxicity against HEL cells assessed as reduction in cell growth after 3 days by coulter counter method; format: cell-based; settings: human, hel, 72 h
How it was run: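 HEL cells were seeded at 5 × 10³ cells/well and grown for 24 h, then given medium containing graded compound concentrations. After 3 days at 37 °C, cells were counted by Coulter counter.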

SMILES | EC50 [1] | EC50 [2] | EC50 [3] | EC50 [4] | EC50 [5] | EC50 [6] | EC50 [7] | EC50 [8] | Activity [9] | Activity [10] | Activity [11] | Activity [12] | Activity [13] | Activity [14] | Activity [15] | Activity [16] | Activity [24] | Activity [25] | Activity [26] | CC50 [27] | further results
CCCCCCCCCCCCCCCCNC(=O)[C@@H](N)Cc1ccc(OP(=O)(COCCn2cnc(N)nc2=O)Oc2ccc(C[C@H](N)C(=O)NCCCCCCCCCCCCCCCC)cc2)cc1 | 0.6 µM | 0.4 µM | 0.4 µM | 0.58 µM | 0.29 µM | 2.16 µM | 0.48 µM | > 100 µM | inactive | inactive | inactive | inactive | inactive | inactive | inactive | inactive | inactive | inactive | inactive |  | selectivity ratio [17]: 13 to 56; selectivity ratio [18]: 45 to 68; selectivity ratio [19]: 45 to 68; selectivity ratio [20]: 45 to 68; selectivity ratio [21]: 47 to 93; selectivity ratio [22]: 47 to 93; selectivity ratio [23]: 13 to 56
CCCCCCCCCCCCCCCCCCOCCOP(=O)(O)COCCn1cnc(N)nc1=O | 0.35 µM | 0.15 µM | 0.2 µM | 0.32 µM | 0.79 µM | 1.12 µM | 0.24 µM | > 100 µM | inactive | inactive | inactive | inactive | inactive | inactive | inactive | inactive | inactive | inactive | inactive | 79.2 µM | selectivity ratio [17]: 71 to 330; selectivity ratio [18]: 226 to 528; selectivity ratio [19]: 226 to 528; selectivity ratio [20]: 226 to 528; selectivity ratio [21]: 100 to 248; selectivity ratio [22]: 100 to 248; selectivity ratio [23]: 71 to 330
CCOC(=O)[C@H](C)NP(=O)(COCCOc1cc(N)nc(N)n1)N[C@@H](C)C(=O)OCC | 3.9 µM | 3.46 µM | 6.3 µM | 0.56 µM | 1.69 µM | 28.4 µM | 17 µM | 157 µM | inactive | inactive | inactive | inactive | inactive | inactive | inactive | inactive | inactive | inactive | inactive | 25.9 µM | selectivity ratio [17]: ≤ 1; selectivity ratio [18]: 4 to 15; selectivity ratio [19]: 4 to 15; selectivity ratio [20]: 4 to 15; selectivity ratio [21]: 15 to 52; selectivity ratio [22]: 15 to 52; selectivity ratio [23]: ≤ 1
CCOC(=O)[C@H](Cc1ccccc1)NP(=O)(O)COCCn1cnc(N)nc1=O | > 100 µM | > 100 µM | > 100 µM | > 100 µM | > 100 µM | > 100 µM | > 100 µM | > 100 µM | inactive | inactive | inactive | inactive | inactive | inactive | inactive | inactive | inactive | inactive | inactive | > 100 µM | 
CC(C)(C)C(=O)OCOP(=O)(O)COCCn1cnc(N)nc1=O | 142 µM | 142 µM | 131 µM | 40.7 µM | 128 µM | 123 µM | 116 µM | > 275 µM | inactive | inactive | inactive | inactive | inactive | inactive | inactive | inactive | inactive | inactive | inactive | > 275 µM | 
CC(C)(C)C(=O)OCOP(=O)(O)COCCOc1cc(N)nc(N)n1 | 39.5 µM | 29 µM | 54 µM | 2.54 µM | 5.91 µM | > 100 µM | > 100 µM | > 100 µM | inactive | inactive | inactive | inactive | inactive | inactive | inactive | inactive | inactive | inactive | inactive | ≥ 100 µM | 
CC(C)(C)C(=O)OCOP(=O)(COCCn1cnc(N)nc1=O)OCOC(=O)C(C)(C)C | 0.84 µM | 1.26 µM | 0.73 µM | 0.65 µM | 1.32 µM | 3.24 µM | 0.97 µM | 152 µM | inactive | inactive | inactive | inactive | inactive | inactive | inactive | inactive | inactive | inactive | inactive | 46 µM | selectivity ratio [17]: 14 to 47; selectivity ratio [18]: 37 to 63; selectivity ratio [19]: 37 to 63; selectivity ratio [20]: 37 to 63; selectivity ratio [21]: 35 to 71; selectivity ratio [22]: 35 to 71; selectivity ratio [23]: 14 to 47
COP(=O)(O)COCCn1cnc(N)nc1=O | > 100 µM | > 100 µM | > 100 µM | > 100 µM | > 100 µM | > 100 µM | > 100 µM | > 100 µM | inactive | inactive | inactive | inactive | inactive | inactive | inactive | inactive | inactive | inactive | inactive | > 100 µM | 
Nc1cc(OCCOCP(=O)(O)O)nc(N)n1 | 45 µM | 20 µM | 54 µM | 2.07 µM | 4.72 µM | > 100 µM | > 100 µM | > 100 µM | inactive | inactive | inactive | inactive | inactive | inactive | inactive | inactive | inactive | inactive | inactive | 90.3 µM | selectivity ratio [18]: 1.72 to 4.5; selectivity ratio [19]: 1.72 to 4.5; selectivity ratio [20]: 1.72 to 4.5; selectivity ratio [21]: 19 to 44; selectivity ratio [22]: 19 to 44
